Measurements as given in BindingDB's records for doi:10.1021/jm9811256 (Academy of Sciences of The Czech Republic, 1999).

Tests used:
[1] = Inhibitory activity against varicella zoster virus thymidine kinase (VZV TK+) YS strain
[2] = Inhibitory activity against varicella zoster virus thymidine kinase (VZV TK+) OKA strain
[3] = Inhibitory activity against herpes simplex virus type 1 (HSV-1) thymidine kinase (TK) VMW 1837 strain
[4] = Inhibitory activity against varicella zoster virus thymidine kinase (VZV TK-) 07/1 strain
[5] = Inhibition of herpes simplex virus type 1 thymidine kinase (HSV-1 TK-) B2006 strain
[6] = Inhibition of varicella zoster virus thymidine kinase (VZV TK+) YS/R strain
Thymidine kinase [7] = biological target: T1, Thymidine kinase (Human herpesvirus 3, UniProt Q6QCL9); assay: Inhibitory activity against varicella zoster virus thymidine kinase (VZV TK+) YS strain
T1 sequence (Q6QCL9 whole entry): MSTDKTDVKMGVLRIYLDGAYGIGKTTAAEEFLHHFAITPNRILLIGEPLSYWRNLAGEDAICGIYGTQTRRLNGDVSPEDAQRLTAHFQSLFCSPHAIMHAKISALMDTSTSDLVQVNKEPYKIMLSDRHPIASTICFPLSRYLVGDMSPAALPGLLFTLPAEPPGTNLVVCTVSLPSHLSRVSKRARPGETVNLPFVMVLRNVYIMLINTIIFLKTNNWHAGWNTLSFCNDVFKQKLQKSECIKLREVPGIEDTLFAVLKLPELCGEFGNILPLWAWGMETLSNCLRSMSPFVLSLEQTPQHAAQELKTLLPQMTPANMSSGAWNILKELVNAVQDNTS
Summary of the method: (§1)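 HEL cell cultures were grown to confluence and infected with 100 CCID50 of VZV. After a 1 h adsorption period, unbound virus was removed and compound was added at serial concentrations (400, 200, 100, ... μg/mL). Cytopathic effect was read when untreated virus controls reached full cytopathicity.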

Thymidine kinase [8] = biological target: T1, Thymidine kinase; assay: Inhibitory activity against varicella zoster virus thymidine kinase (VZV TK+) OKA strain
Summary of the method: as §1

Row | Compound | EC50 [1] [µM] | EC50 [2] [µM] | EC50 [3] [µM] | EC50 [4] [µM] | EC50 [5] [µM] | EC50 [6] [µM] | EC50 (Thymidine kinase [7]) [µM] | EC50 (Thymidine kinase [8]) [µM]
1 | CC(C)OP(=O)(COCCn1cnc2c(N)nc(N)nc21)OC(C)C | 96.6 | > 134 | 214 | > 134 | 644 | – | – | –
2 | Nc1cccc2c1ncn2CCOCP(=O)(O)O | > 184 | > 184 | > 1470 | > 184 | > 1470 | – | – | –
3 | CC(C)OP(=O)(O)COCCn1cnc2c(N)ncnc21 | > 158 | > 158 | 951 | > 158 | > 1260 | – | – | –
4 | Nc1cc2ncn(CCOCP(=O)(O)O)c2c(O)n1 | – | – | > 693 | – | > 693 | – | – | –
5 | Nc1ncc2ncn(CCOCP(=O)(O)O)c2n1 | 102 | 219 | 256 | 98.8 | – | – | – | –
6 | Nc1nc(=O)n(CCOCP(=O)(O)O)cc1Br | 15.2 | 18.2 | 60.9 | 9.14 | 914 | – | – | –
7 | Nc1nc(O)nc2c1ncn2CCOCP(=O)(O)O | > 172 | > 172 | > 1380 | > 172 | > 1380 | – | – | –
8 | CC(C)OP(=O)(COCCn1cnc2nc(N)nc(O)c21)OC(C)C | > 133 | > 133 | > 535 | – | > 535 | – | – | –
9 | NC1=NC2N=CC=NC2C(=O)N1CCOCP(=O)(O)O (centres undefined) | 115 | 26.3 | 230 | 98.9 | 230 | – | – | –
10 | CSc1ncnc2c1ncn2CCOCP(=O)(O)O | > 1310 | 164 | – | > 1310 | – | – | – | –
11 | CC(C)OP(=O)(COCCn1c(Br)nc2c(N)nc(N)nc21)OC(C)C | > 110 | 57.6 | > 886 | > 110 | > 886 | – | – | –
12 | Nc1nc(=O)ccn1CCOCP(=O)(O)O | 160 | > 401 | – | > 401 | – | – | – | –
13 | Nc1cc(N)c2ncn(CCOCP(=O)(O)O)c2n1 | > 174 | > 174 | 243 | > 174 | 522 | – | – | –
14 | CC(C)OP(=O)(COCCn1cnc2c(S)ncnc21)OC(C)C | > 133 | > 133 | > 1060 | > 133 | > 1060 | – | – | –
15 | Nc1nnc(N)c2c1ncn2CCOCP(=O)(O)O | > 173 | > 173 | 1040 | > 173 | > 693 | – | – | –
16 | Nc1nc(Cl)c2ncn(CCOCP(=O)(O)O)c2n1 | 0.227 | 0.0195 | 0.747 | 0.065 | 0.487 | – | – | –
17 | Nc1cc2c(ncn2CCOCP(=O)(O)O)c(N)n1 | > 17.4 | > 17.4 | 243 | > 17.4 | 1390 | – | – | –
18 | CC(C)CCCCCOP(=O)(COCCn1cnc2c(N)ncnc21)OCCCCCC(C)C | 4.01 | 4.82 | > 6.43 | 6.63 | > 6.43 | – | – | –
19 | CCOP(=O)(O)COCCn1cnc2c(N)nc(N)nc21 | 15.8 | 12.6 | 474 | 6.32 | 632 | – | – | –
20 | CCOP(=O)(O)COCCn1cnc2c(O)nc(N)nc21 | 0.0315 | 0.0252 | 6.3 | 0.0126 | 12.6 | – | – | –
21 | Nc1cnn(CCOCP(=O)(O)O)c(=O)n1 | > 399 | > 399 | – | > 399 | – | – | – | –
22 | CC(C)OP(=O)(COCCn1ncc(N)nc1=O)OC(C)C | 290 | > 299 | – | 239 | – | – | – | –
23 | Nc1nc(N)c2nc(Br)n(CCOCP(=O)(O)O)c2n1 | 22.8 | 8.71 | 54.4 | 16.3 | 54.4 | – | – | –
24 | CC(C)OP(=O)(COCCn1cnc2c(N)ncnc21)OC(C)C | 111 | 19.5 | > 1110 | 55.9 | > 1110 | – | – | –
25 | Nc1nc(O)c2c(ncn2CCOCP(=O)(O)O)n1 | > 172 | 152 | > 691 | – | > 691 | – | – | –
26 | Nc1nccc(OCCOCP(=O)(O)O)n1 | > 401 | > 401 | > 802 | > 401 | – | – | – | –
27 | CC(C)OP(=O)(O)COCCn1cnc2c(N)nc(N)nc21 | > 151 | 96.8 | > 1210 | > 151 | > 1210 | – | – | –

Row | Compound | EC50 [1] [µM] | EC50 [2] [µM] | EC50 [3] [µM] | EC50 [4] [µM] | EC50 [5] [µM] | EC50 [6] [µM] | EC50 (Thymidine kinase [7]) [µM] | EC50 (Thymidine kinase [8]) [µM]
28 | Nc1cc2c(ncn2CCOCP(=O)(O)O)c(O)n1 | – | 2.56 | 6.93 | 3.22 | 24.2 | 1.76 | 5.55 | –
29 | CC(C)OP(=O)(O)COCCn1cnc2c(O)nc(N)nc21 | 0.0302 | 0.0121 | 17.2 | 0.0151 | 17.2 | – | – | –
30 | CC(C)OP(=O)(COCCn1cnc2c(O)nc(N)nc21)OC(C)C | 37.4 | 53.5 | 642 | 83 | 642 | – | – | –
31 | Nc1nc(S)c2c(ncn2CCOCP(=O)(O)O)n1 | 98.2 | 121 | 65.5 | 65.5 | > 327 | – | – | –
32 | CC(C)CCCCCOP(=O)(COCCn1cnc2nc(N)nc(O)c21)OCCCCCC(C)C | 58.4 | 62.3 | > 31.1 | 50.6 | > 31.1 | – | – | –
33 | Nc1nc(F)nc2c1ncn2CCOCP(=O)(O)O | 99.5 | 85.8 | 240 | 113 | 68.6 | – | – | –
34 | CC(C)CCCCCOP(=O)(COCCn1cnc2c(O)nc(N)nc21)OCCCCCC(C)C | 8.17 | – | > 155 | 35 | > 155 | – | – | 21.4
35 | Nc1ncnc2c1nc(Br)n2CCOCP(=O)(O)O | > 142 | > 142 | – | > 142 | – | – | – | –
36 | Nc1ccnc2c1ncn2CCOCP(=O)(O)O | 734 | > 1460 | 551 | 1100 | 734 | – | – | –
37 | O=P(O)(O)COCCn1cnc2c(S)ncnc21 | > 172 | – | > 1370 | > 172 | > 1370 | – | – | –
38 | CCOP(=O)(O)COCCn1cnc2c(N)ncnc21 | 199 | 132 | 497 | 149 | 497 | – | – | –
39 | CC(C)CCCCCOP(=O)(COCCn1cnc2nc(N)nc(Cl)c21)OCCCCCC(C)C | > 9.39 | > 9.39 | > 30 | > 9.39 | > 30 | – | – | –
40 | CC(C)OP(=O)(COCCn1cnc2c(Cl)nc(N)nc21)OC(C)C | 25.5 | 33.1 | – | 22.9 | – | – | – | –
41 | Nc1nc(O)c2nc(Br)n(CCOCP(=O)(O)O)c2n1 | 48.9 | 10.8 | 130 | 76 | > 1080 | – | – | –
42 | Cc1nc(N)nc2c1ncn2CCOCP(=O)(O)O | > 174 | > 174 | 696 | > 174 | 522 | – | – | –
43 | CC(C)CCCCCOP(=O)(O)COCCn1cnc2c(O)nc(N)nc21 | 32.3 | 3.98 | 597 | 87.1 | 597 | – | – | –
44 | Nc1ncnc2c1ccn2CCOCP(=O)(O)O | 73.4 | 183 | 551 | – | 1100 | – | – | –
45 | CC(C)CCCCCOP(=O)(COCCn1cnc2c(N)nc(N)nc21)OCCCCCC(C)C | 6.24 | > 9.75 | > 31.2 | > 39 | > 31.2 | – | – | –
46 | CC(C)OP(=O)(COCCn1c(Br)nc2c(O)nc(N)nc21)OC(C)C | > 110 | > 110 | 530 | > 110 | > 884 | – | – | –
47 | Nc1ccn(CCOCP(=O)(O)O)c(=O)n1 | 1600 | 602 | 401 | 602 | – | – | – | –
48 | Nc1nc(Cl)nc2c1ncn2CCOCP(=O)(O)O | 104 | 130 | – | 61.7 | – | – | – | –
49 | CC(C)OP(=O)(COCCn1cnc2c(N)nc(Cl)nc21)OC(C)C | 9.44 | 1.27 | – | – | – | – | – | –
50 | CC(C)CCCCCOP(=O)(COCCn1cnc2c(Cl)nc(N)nc21)OCCCCCC(C)C | > 3.75 | > 3.75 | > 30 | > 3.75 | > 30 | – | – | –
51 | Nc1nccc2c1ncn2CCOCP(=O)(O)O | 367 | 183 | – | 257 | – | – | – | –
52 | Nc1ccn(CCOCP(=O)(O)O)c(=O)c1 | 261 | > 402 | – | 302 | – | – | – | –
53 | Nc1nc(N)c2ncn(CCOCP(=O)(O)O)c2n1 [PMEDAP] | 6.93 | 3.46 | 6.93 | 8.67 | – | – | – | –
